This passage reports IC50 and Ki results from ChEMBL document CHEMBL5107952, “Synthesis of low-molecular weight fucoidan derivatives and their binding abilities to SARS-CoV-2 spike proteins” (RSC Med Chem, 2021).

Holding throughout (assay type): cell-based, Severe acute respiratory syndrome coronavirus 2
Assay [1] in a line: Competitive inhibition of biotinylated heparin binding to His-tagged SARS-COV-2 B.1.1.7 variant recombinant spike glycoprotein del69-70/del144/N501Y/A570D/D614G/P681H/T716I/S982A/D1118H mutant expressed in Expi293F cells incubated for 120 sec by biolayer interferometry streptavidin sensor based assay. Summed up:
(§1)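 Same heparin-competition BLI format with variant S proteins (B.1.1.7, B.1.351, P.1). Biotinylated heparin sat on streptavidin sensors, and S protein (1 μM) was in TBS (20 mM Tris, pH 7.4, 0.02% BSA). Bound (%) was read from the BLI signal. IC50 was fitted and converted to Ki via Cheng–Prusoff.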
A general note: Biolayer interferometry detects binding as a change in optical thickness at a sensor tip.

Assay [2] in a line: Competitive inhibition of biotinylated heparin binding to His-tagged SARS-COV-2 B.1.351 variant recombinant spike glycoprotein D80A/D215G/K417N/E484K/N501Y/D614G/A701V mutant expressed in Expi293F cells incubated for 120 sec by biolayer interferometry streptavidin sensor based assay. Summed up:
as §1

The nature of assay [3]: Competitive inhibition of biotinylated heparin binding to His-tagged SARS-COV-2 P.1 variant recombinant spike glycoprotein L18F/T20N/P26S/D138Y/R190S/K417T/E484K/N501Y/H655Y/T1027I mutant expressed in Expi293F cells incubated for 300 sec by biolayer interferometry streptavidin sensor based assay. Summed up:
as §1

The nature of assay [4]: Competitive inhibition of biotinylated heparin binding to His-tagged SARS-COV-2 B.1.1.7 variant recombinant spike glycoprotein del69-70/del144/N501Y/A570D/D614G/P681H/T716I/S982A/D1118H mutant expressed in Expi293F cells assessed as inhibition constant incubated for 120 sec by biolayer interferometry streptavidin sensor based assay. Summed up: as §1
Assay [5] in a line: Competitive inhibition of biotinylated heparin binding to His-tagged SARS-COV-2 B.1.351 variant recombinant spike glycoprotein D80A/D215G/K417N/E484K/N501Y/D614G/A701V mutant expressed in Expi293F cells assessed as inhibition constant incubated for 120 sec by biolayer interferometry streptavidin sensor based assay. The method in brief: as §1
Assay [6] can be described thus: Competitive inhibition of biotinylated heparin binding to His-tagged SARS-COV-2 P.1 variant recombinant spike glycoprotein L18F/T20N/P26S/D138Y/R190S/K417T/E484K/N501Y/H655Y/T1027I mutant expressed in Expi293F cells assessed as inhibition constant incubated for 300 sec by biolayer interferometry streptavidin sensor based assay. The method in brief:
as §1

A word on the IC50: it is the concentration that gives 50% inhibition. By Ki is commonly meant the dissociation constant of the complex between target and ligand, obtained from inhibition or displacement. As to `CCCCCCCCO[C@H]1O[C@@H](C)[C@@H](O[C@@H]2O[C@@H](C)[C@@H](O[C@@H]3O[C@@H](C)[C@@H](O[C@@H]4O[C@@H](C)[C@@H](OS(=O)(=O)O)[C@@H](OS(=O)(=O)O)[C@@H]4OS(=O)(=O)O)[C@@H](OS(=O)(=O)O)[C@@H]3OS(=O)(=O)O)[C@@H](OS(=O)(=O)O)[C@@H]2OS(=O)(=O)O)[C@@H](OS(=O)(=O)O)[C@@H]1OS(=O)(=O)O`, the IC50 turned out to be 35 µM in assay [1], 85.9 µM in assay [2] and 65.6 µM in assay [3]. Besides, the values for the Ki in assay [4], in assay [5] and in assay [6] were 10.1 µM, 6.67 µM and 6.98 µM, respectively.
